Data published in ChEMBL document CHEMBL4219179, “Small-molecules that bind to the ubiquitin-binding motif of REV1 inhibit REV1 interaction with K164-monoubiquitinated PCNA and suppress DNA damage tolerance” (Bioorg Med Chem, 2018).
Active and inactive are the calls of the source. No cut-off for these calls is given here.

Assays:
[1] = Inhibition of biotin/Avi-tagged UbPCNA binding to recombinant human N-terminal His-tagged REV1 deletion mutant BRCT/UBM1/UBM2 domain expressed in Escherichia coli BL21(DE3) measured after 1 hr by AlphaScreen assay
How it was run: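 AlphaScreen with 200 nM biotin-AviTag-Ub-PCNA (enzymatically K164-ubiquitinated) and 40 nM N-His REV1 in PBS pH 7.4, 0.1% BSA, 0.05% Tween-20, with serial compound dilutions. Ni-chelate acceptor beads added, streptavidin donor beads after 1 h, read 1 h later; dose-response fitted on final concentrations.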

[2] = target: T1, DNA repair protein REV1 (Homo sapiens) (UniProt Q9UBZ9); assay: Binding affinity to recombinant human REV1 UBM2 domain assessed as chemical shift changes by [1H,15N]-HSQC NMR spectral analysis
T1 sequence (whole entry): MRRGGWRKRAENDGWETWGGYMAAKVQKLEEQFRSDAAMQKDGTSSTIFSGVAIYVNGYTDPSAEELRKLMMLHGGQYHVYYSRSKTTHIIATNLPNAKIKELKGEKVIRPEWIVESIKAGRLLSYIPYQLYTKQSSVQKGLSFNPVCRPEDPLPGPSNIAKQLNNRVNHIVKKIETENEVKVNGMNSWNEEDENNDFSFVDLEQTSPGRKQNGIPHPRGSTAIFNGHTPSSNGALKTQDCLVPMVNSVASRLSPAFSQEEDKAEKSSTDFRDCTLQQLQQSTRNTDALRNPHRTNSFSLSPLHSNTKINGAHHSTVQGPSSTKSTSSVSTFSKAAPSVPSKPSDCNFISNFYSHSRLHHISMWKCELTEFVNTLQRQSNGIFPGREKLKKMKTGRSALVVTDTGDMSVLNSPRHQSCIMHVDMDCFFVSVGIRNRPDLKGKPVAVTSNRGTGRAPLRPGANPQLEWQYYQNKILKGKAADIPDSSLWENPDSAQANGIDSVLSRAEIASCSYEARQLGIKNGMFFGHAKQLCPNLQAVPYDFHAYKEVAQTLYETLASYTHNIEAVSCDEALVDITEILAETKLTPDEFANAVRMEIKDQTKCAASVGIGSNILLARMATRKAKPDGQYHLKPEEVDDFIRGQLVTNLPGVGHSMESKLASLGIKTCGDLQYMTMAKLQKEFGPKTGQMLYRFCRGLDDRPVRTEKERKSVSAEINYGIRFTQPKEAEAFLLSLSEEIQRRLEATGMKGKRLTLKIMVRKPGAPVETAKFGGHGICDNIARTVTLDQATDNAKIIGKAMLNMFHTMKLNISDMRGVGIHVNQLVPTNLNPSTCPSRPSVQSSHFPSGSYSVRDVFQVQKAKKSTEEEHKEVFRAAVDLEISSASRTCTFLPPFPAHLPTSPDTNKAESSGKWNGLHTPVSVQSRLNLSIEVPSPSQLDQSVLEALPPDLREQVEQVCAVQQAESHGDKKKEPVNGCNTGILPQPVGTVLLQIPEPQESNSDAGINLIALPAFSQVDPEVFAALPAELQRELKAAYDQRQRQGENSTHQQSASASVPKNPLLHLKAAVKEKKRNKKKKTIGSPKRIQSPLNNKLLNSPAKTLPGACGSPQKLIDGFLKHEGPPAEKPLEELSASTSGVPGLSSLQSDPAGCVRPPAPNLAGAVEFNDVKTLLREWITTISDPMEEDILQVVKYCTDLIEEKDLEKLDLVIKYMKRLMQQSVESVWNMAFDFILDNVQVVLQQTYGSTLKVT
How it was run: (§1)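 15N-labeled REV1 UBM2 in 20 mM sodium phosphate pH 7.0, 100 mM NaCl, titrated at protein:compound ratios 1:2, 1:4, 1:6, 1:8 and 1:10. 1H and 15N shifts of displaced peaks tracked at each point; weighted average shift δav(NH) = [(δH² + (δN/5)²)/2]^1/2 per backbone amide.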

U2OS [3] = assay: Cytotoxicity against human U2OS cells expressing EGFP-tagged REV1 (unknown origin) at 150 uM; assay type: cell-based
[4] = target: T1, DNA repair protein REV1 (Homo sapiens); assay: Binding affinity to recombinant human REV1 UBM2 domain assessed as chemical shift perturbations on alpha-helix at REV1 UBM2 to compound molar ratio of 1:10 by [1H,15N]-HSQC NMR spectral analysis; how it was run: as §1
[5] = Solubility of the compound in sodium phosphate buffer at pH 7; assay type: physicochemical
[6] = target: T1, DNA repair protein REV1 (Homo sapiens); assay: Binding affinity to recombinant human REV1 UBM1/UBM2 domain (137 residues) expressed in Escherichia coli BL21(DE3) assessed as increase in NOE peaks at 200 uM by STD NMR spectral analysis
How it was run: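 STD NMR at 280 K with 10 µM protein and 200 µM compound. Saturation by a train of 30 ms Gaussian pulses for 4 s, on resonance at 0 ppm and off resonance at -40 ppm; 256 on/off FIDs recorded. REV1 UBM1-UBM2 expressed as for REV1 (His-tagged, Ni-NTA), tag removed by […].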

U2OS [7] = assay: Cytotoxicity against human U2OS cells assessed as reduction in colony formation at 75 uM incubated for 24 hrs followed by culture medium replacement with fresh medium and measured after 7 days by crystal violet staining based assay relative to control; assay type: cell-based
How it was run: (§2)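 U2OS cells, 300 per well, settled overnight, then given cisplatin or 4-hydroxycyclophosphamide at the stated final level. After 24 h, compound or DMSO added; medium replaced after another 24 h and cells grown 7 days. Formaldehyde fixation, 0.5% crystal violet staining, colonies of more than ~40 cells counted; triplicates, survival set to 1 for vehicle (saline for cisplatin, DMSO for 4-HC).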

[8] = target: T1, DNA repair protein REV1 (Homo sapiens); assay: Inhibition of UbPCNA binding to EGFP-tagged REV1 (unknown origin) expressed in human U2OS cells assessed as reduction in cisplatin-induced recruitment of EGFP-REV1 to PCNA foci on chromatin at 150 uM treated after 3.5 hrs cisplatin exposure and measured 6 hrs after post dose by immunostaining based confocal microscopic analysis; assay type: cell-based
How it was run: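 U2OS cells transfected with pEGFP-REV1. Two days later, 33 µM cisplatin for 3.5 h, then released into DMSO or 150 µM compound for 6 h. CSK/Triton pre-extraction, PFA fixation, methanol, PCNA (PC10) immunostain, confocal imaging. Pearson coefficient of PCNA vs REV1 per DAPI-defined nucleus; n=32–37 cells, two-tailed t-test.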

[9] = target: T1, DNA repair protein REV1 (Homo sapiens); assay: (§3) Inhibition of REV1 in human U2OS cells assessed as potentiation of cisplatin-induced cytotoxicity by measuring reduction in colony formation at 75 uM incubated for 24 hrs after 24 hrs cisplatin exposure followed by culture medium replacement with fresh medium and measured after 7 days by crystal violet staining based assay relative to control; assay type: cell-based; how it was run: as §2
[10] = target: T1, DNA repair protein REV1 (Homo sapiens); assay: Inhibition of REV1 in human HeLa cells assessed as reduction in 2.5 J/m2 UV light-induced cyclopyrimidine dimer removal at 150 uM by epi-fluorescence microscopic analysis; assay type: cell-based
How it was run: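 HeLa cells on coverslips given 0 or 2.5 J/m² UVC (254 nm), then DMSO or 150 µM compound. Fixed at time points up to 24 h, denatured in 2 M HCl and stained with anti-CPD (TDM-2). Epifluorescence mean green intensity per DAPI-defined nucleus; two-tailed t-test.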

[11] = target: T1, DNA repair protein REV1 (Homo sapiens); assay: Inhibition of REV1 in human WTK1 cells assessed as suppression of 0 to 128 J/m2 UV light-induced HPRT gene mutation by measuring reduction in number of resistant clones at 150 uM dosed Immediately following UVC treatment and measured after 21 hrs
How it was run: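 WTK-1 cells cleansed (CHAT, then THC) and conditioned in horse serum; 2×10^6 cells given UVC 0–128 J/m², then DMSO or 150 µM compound for 21 h. Survival plated at 1.6 cells/well (PE0, PE6). After 5 days' expression, 5,000 cells/well in 0.5 µg/mL 6-thioguanine; colonies scored after 11–12 days; mutation frequency normalized to plating efficiency.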

[12] = target: T1, DNA repair protein REV1 (Homo sapiens); assay: as §3, with “4-hydroxycyclophosphamide-induced” for “cisplatin-induced”, “4-hydroxycyclophosphamide-exposure” for “cisplatin exposure”; assay type: cell-based; how it was run: as §2

| IC50 [1] | Activity [2] | Activity [4] | solubility [5] | inhibition [8] | inhibition [10] | inhibition [11] | SMILES | Activity (U2OS [3]) | Activity [6] | fold change (FC) (U2OS [7]) | fold change (FC) [9] | fold change (FC) [12] |
| --- | --- | --- | --- | --- | --- | --- | --- | --- | --- | --- | --- | --- |
| 9.7 µM | Dose-dependent effect | Active | Soluble | – | – | – | Cl.O=C(CCc1cc(I)c(Oc2ccc(O)cc2)c(I)c1)N1CCNCC1 | Toxic | Active | – | – | – |
| 3.4 µM | – | – | Insoluble | Active | Active | Active | O=C1CN(C(=O)CCc2cc(I)c(Oc3ccc(O)cc3)c(I)c2)CCN1 | – | Active | 2 | 10 | 10 |
